Laboratory results taken from ChEMBL document CHEMBL1132112, “Novel modifications in the alkenyldiarylmethane (ADAM) series of non-nucleoside reverse transcriptase inhibitors” (J Med Chem, 1999).
One block for each molecule: values may come before it.

Columns and labels:
[1] = test system: CEM-SS; test: Fold resistance of HIV-1 RT containing the specified mutation V179D in CEM-SS cells.; format: functional, Homo sapiens
[2] = test system: CEM-SS; test: Fold resistance of HIV-1 RT containing the specified mutation K103N in CEM-SS cells; NC=No significant change in sensitivity; format: functional, cell-based; settings: Homo sapiens
[3] = test system: CEM-SS; test: Fold resistance of HIV-1 RT containing the specified mutation K101E in CEM-SS cells.; format: functional, Homo sapiens
[4] = test system: CEM-SS; test: Fold resistance of the specific mutation in RT to the compound; S=Enhanced sensitivity; format: functional, cell-based; settings: Homo sapiens
[5] = test system: CEM-SS; test: Fold resistance of HIV-1 RT containing the specified mutation A98G in CEM-SS cells.; format: functional, Homo sapiens
[6] = test system: CEM-SS; test: Fold resistance of HIV-1 RT containing the specified mutation V106A in CEM-SS cells.; format: functional, Homo sapiens
[7] = test system: CEM-SS; test: Fold resistance of HIV-1 RT containing the specified mutation 4X AZT in CEM-SS cells; S=Enhanced sensitivity; format: functional, cell-based; settings: Homo sapiens
[8] = test system: CEM-SS; test: Fold resistance of HIV-1 RT containing the specified mutation Y188C in CEM-SS cells.; format: functional, Homo sapiens
[9] = test system: CEM-SS; test: Fold resistance of HIV-1 RT containing the specified mutation Y181C in CEM-SS cells.; format: functional, Homo sapiens
[10] = Therapeutic index was determined for the compound as CC50/EC50; settings: read-out: TI
Method in brief: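 Ratio of CC50 (XTT viability, uninfected CEM-SS) to EC50 (XTT protection from HIV-1 RF cytopathicity in CEM-SS). Both values come from triplicates on each plate, two sister plates averaged. NA means no antiviral inhibition up to the cytotoxic concentration.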

[11] = test system: CCRF-CEM; test: Concentration inhibiting 50% of mock-infected CEM cells.; format: functional; settings: Homo sapiens
Method in brief: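 Uninfected (mock-infected) CEM-SS cultures exposed to drug. Viability by XTT, expressed as percent of drug-free control. CC50 is the concentration causing 50% cell death. Triplicates on each plate, two sister plates averaged.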

[12] = molecular target: T1, Human immunodeficiency virus type 1 reverse transcriptase (Human immunodeficiency virus 1, UniProt Q72547); test: Inhibition of HIV-1 Reverse transcriptase using poly-(rc)-oligo(dg) as the template primer.
Method in brief: (§1)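 Purified p66/51 HIV-1 reverse transcriptase. Inhibition read as incorporation of [32P]-TTP into poly(rA)·oligo(dT) or of [32P]GTP into poly(rC)·oligo(dG) homopolymer template-primer.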

[13] = molecular target: T1, Human immunodeficiency virus type 1 reverse transcriptase; test: Inhibition of HIV-1 Reverse transcriptase using poly-(ra)-oligo(dt) as the template primer.; settings: read-out: IC50; method in brief: as §1
[14] = test system: CEM-SS; test: 50% inhibitory concentration for cytopathicity of HIV-1 RF in CEM-SS cells.; format: functional, cell-based; settings: Homo sapiens
Method in brief: (§2)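 CEM-SS cells infected with HIV-1 RF; drug-induced protection from viral cytopathic effect read by XTT, as percent of uninfected drug-free control. EC50 is the concentration giving 50% protection. Triplicate wells on each plate, two sister plates; the plate EC50s (each a triplicate average) were averaged. XTT results were confirmed by supernatant RT and p24 levels. NA means no inhibition up to the concentration cytotoxic to uninfected cells.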

[15] = test system: CEM-SS; test: 50% inhibitory concentration for cytopathicity of HIV-1 RF in CEM-SS cells; NA=Not active (EC50 uM); format: functional, cell-based, Homo sapiens; method in brief: as §2
[16] = molecular target: T1, Human immunodeficiency virus type 1 reverse transcriptase; test: Inhibition of HIV-1 Reverse transcriptase using poly-(ra)-oligo(dt) as the template primer; NI=No inhibition
Method in brief: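 Purified p66/51 HIV-1 reverse transcriptase. Inhibition read as incorporation of [32P]-TTP into poly(rA)·oligo(dT) or of [32P]GTP into poly(rC)·oligo(dG) homopolymer template-primer. IC50 taken as concentration giving 50% inhibition.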

SMILES: CCCCCC=C(c1cc(Br)c(OC)c(C(=O)OC)c1)c1cc(Br)c(OC)c(C(=O)OC)c1
- Fold resistance [1]: >8
- Fold resistance [2]: No significant changed
- Fold resistance [3]: >8
- Fold resistance [4]: Enhanced sensitivity
- Fold resistance [5]: 2
- Fold resistance [6]: >8
- Fold resistance [7]: Enhanced sensitivity
- Fold resistance [8]: >8
- Fold resistance [9]: >8

SMILES: COC(=O)c1cc(C(=CCC2OCCO2)c2cc(Cl)c(OC)c(C(=O)OC)c2)cc(Cl)c1OC
- selectivity ratio [10]: 4
- CC50 [11]: 26 µM
- IC50 [12]: 3.2 µM
- IC50 [13]: 20.5 µM
- EC50 [14]: 6.5 µM

SMILES: COC(=O)c1cc(C(=CCCCC=O)c2cc(Cl)c(OC)c(C(=O)OC)c2)cc(Cl)c1OC
- CC50 [11]: 9.6 µM
- EC50 [15]: Not Active
- IC50 [12]: 4.9 µM
- IC50 [13]: 4.2 µM

SMILES: COC(=O)CC=C(c1cc(Cl)c(OC)c(C(=O)OC)c1)c1cc(Cl)c(OC)c(C(=O)OC)c1
- CC50 [11]: 13.3 µM
- EC50 [15]: Not Active
- IC50 [12]: 2.2 µM
- IC50 [13]: > 100 µM

- EC50 [14]: 1.9 µM
SMILES: COC(=O)CCCC=C(c1cc(F)c(OC)c(C(=O)OC)c1)c1cc(F)c(OC)c(C(=O)OC)c1
- selectivity ratio [10]: 35.9
- CC50 [11]: 68.3 µM

SMILES: CCC(=O)CCCC=C(c1cc(Cl)c(OC)c(C(=O)OC)c1)c1cc(Cl)c(OC)c(C(=O)OC)c1
- selectivity ratio [10]: 8.8
- CC50 [11]: 24.6 µM
- IC50 [12]: 1 µM
- EC50 [14]: 2.8 µM

- EC50 [15]: Not Active
SMILES: CCC(=O)CCCC=C(c1cc(Cl)c(OC)c(CO)c1)c1cc(Cl)c(OC)c(CO)c1
- CC50 [11]: 14.2 µM

SMILES: COC(=O)c1cc(C(=CCCCCN=[N+]=[N-])c2cc(Cl)c(OC)c(C(=O)OC)c2)cc(Cl)c1OC
- CC50 [11]: 176 µM
- IC50 [12]: 1.3 µM
- IC50 [13]: 0.8 µM
- EC50 [14]: 7.1 µM

SMILES: COC(=O)c1cc(C(=CCCCCCl)c2cc(Cl)c(OC)c(C(=O)OC)c2)cc(Cl)c1OC
- CC50 [11]: > 316 µM
- IC50 [16]: Not Active
- EC50 [14]: 50.5 µM

- EC50 [15]: Not Active
- IC50 [12]: 3.2 µM
- IC50 [13]: 31.6 µM
SMILES: CCC1(CCCC=C(c2cc(Cl)c(OC)c(CO)c2)c2cc(Cl)c(OC)c(CO)c2)OCCO1
- CC50 [11]: 16.9 µM

SMILES: CCNC(=O)OCCCCC=C(c1cc(Cl)c(OC)c(C(=O)OC)c1)c1cc(Cl)c(OC)c(C(=O)OC)c1
- CC50 [11]: 8.4 µM
- EC50 [15]: Not Active
- IC50 [12]: 3.2 µM
- IC50 [13]: 1.2 µM
